Here are results for 9 compounds from PubChem BioAssay.

Calls of active or inactive are those of the source.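 Rule for the calls, unless noted: active = inhibition above 20% together with a positive visual image hit; inconclusive = visual image hit but inhibition not above 20%; inactive = no visual image hit.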

Assay [1] is described as follows: inhibitors of TNFa-induced NFkB p65 translocation, primary screen, imaging, HUVEC, MLSMR starter and 10KST1 sets (AID 438).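 For inhibition: signal is the nuclear over cytoplasmic p65 intensity ratio per well.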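 Note: compound added about 3h40 before a 20 min TNFalpha stimulation.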 The settings on record: HUVEC TNFa-induced p65 nuclear translocation; cell count: measured here: nuclei count (cytotoxicity indicator), at 2.08 µM; inhibition: at 2 µM, stronger effect = higher value, 0% TNFa-plus-vehicle, 100% no-TNFa wells.
The nature of assay [2]: inhibitors of mutant huntingtin aggregation, primary screen, imaging, exon1htt(103Q)mCFP cells, high-content imaging (AID 483;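 active = visual image review flags a hit and inhibition of aggregation exceeds 20%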;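 note: compound exposure lasted 3 days before fixation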;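 for nuclei count: percent of the per-plate median nuclei count of sample wells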). The settings on record: exon1htt(103Q)mCFP cell line, aggregate imaging, at 2 µM; inhibition of aggregation: stronger effect = higher value; nuclei count: measured here: cell count, toxicity.
Assay [3] is described as follows: inhibitors of E-selectin induction by TNFa, primary screen, imaging, HUVEC, immunofluorescence, MLSMR starter and 10KST1 sets (AID 487;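 active = visually confirmed hit in the image check and inhibition above 20%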;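 for inhibition: signal is fraction of cell area covered by stained E-selectin grains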;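 for nuclei count: 100% = median nuclei count of all wells on the same plate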). The settings on record: HUVEC TNFalpha-induced E-selectin immunofluorescence imaging, at 2 µM; inhibition: stronger effect = higher value; nuclei count: measured here: cell number, toxicity.
Assay [4] deals with Voltage-gated potassium channel subunit beta-2 (Rattus norvegicus) (UniProt P62483). Kind of assay: KvBeta enzyme negative modulators, primary screen, biochemical, NADPH fluorescence (AID 622;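 active = fluorescence slope higher than the sample average by over 3 SD, cut at about -0.22 in these data, passing the limit was not always enough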;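 note: slope of raw intensity against log time taken from 70 to 1610 s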). The settings on record: recombinant KvBeta, 4-cyanobenzaldehyde reduction, at 10 µM, stronger effect = higher value.
For assay [5] the target is unchanged. Kind of assay: KvBeta positive modulators, primary screen, biochemical, NADPH fluorescence (AID 623;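 active = NADPH fluorescence slope more negative than the mean of all samples by about 3 SD, 99.7% confidence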;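 note: fluorescence intensity change per second fitted from 20 to 320 s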). As to conditions: Recombinant KvBeta, NADPH fluorescence decrease slope, 10 min; at 10 µM; stronger effect = lower value.
The target in assay [6] is Muscarinic acetylcholine receptor M4 (Homo sapiens) (UniProt P08173). Kind of assay: compounds altering M4/GIRK thallium flux, either direction, primary screen, M4 allosteric agonist project, cell-based, HEK293 M4/GIRK, BTC-AM (AID 625;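 active = fluorescence slope after compound addition differing from the mean of all tested samples at 99.7% confidence, mostly higher but some lower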;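 note: thallium influx through GIRK channels coupled to M4 in HEK293 cells with BTC-AM dye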). The settings on record: at 10 µM, actives lie on both sides. The gist of the method: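 assay system = HEK293 cells with M4 receptor and GIRK channels | medium = pH 7.3 thallium assay buffer | doses = 10 µM final, single point | timing = cells overnight at 37 °C, BTC-AM loading 1 h, reads 2 min total | signal = BTC-AM fluorescence, 1 Hz kinetic reads | read-out = post-addition slope, 15–24 s, of baseline-normalized fluorescence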

A short description of assay [7]: inhibitors of Sendai virus-induced IRF3 signaling, primary screen, TLR/RLR signaling modifier project, cell-based, Sendai virus stimulus, luciferase, 10K MLSCN set (AID 602276;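 active = inhibition at or above 50% at 10 µM; inactive = inhibition below 50%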;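 note: firefly luciferase from ISG56 promoter only with Renilla not read in this screen; 0% = Sendai virus plus DMSO and 100% = medium plus DMSO without virus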). As to conditions: HEK293 RL24 IRF3 luciferase reporter, at 10 µM, stronger effect = higher value. A general note: Reporter assays use an easily measured gene product as a stand-in for the process of interest.

A short description of assay [8]: inhibitors of poly I:C-induced TLR3 signaling, primary screen, cell-based, poly I:C stimulus, luciferase, 10K MLSCN set (AID 602277;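 active = inhibition of the reporter signal at or above 50%; inactive = inhibition below 50%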). The settings on record: HEK293-TLR3 RL24 IRF3 luciferase reporter, at 10 µM, stronger effect = higher value.

Sequence of Muscarinic acetylcholine receptor M4 (Homo sapiens) (P08173 whole entry, looked up): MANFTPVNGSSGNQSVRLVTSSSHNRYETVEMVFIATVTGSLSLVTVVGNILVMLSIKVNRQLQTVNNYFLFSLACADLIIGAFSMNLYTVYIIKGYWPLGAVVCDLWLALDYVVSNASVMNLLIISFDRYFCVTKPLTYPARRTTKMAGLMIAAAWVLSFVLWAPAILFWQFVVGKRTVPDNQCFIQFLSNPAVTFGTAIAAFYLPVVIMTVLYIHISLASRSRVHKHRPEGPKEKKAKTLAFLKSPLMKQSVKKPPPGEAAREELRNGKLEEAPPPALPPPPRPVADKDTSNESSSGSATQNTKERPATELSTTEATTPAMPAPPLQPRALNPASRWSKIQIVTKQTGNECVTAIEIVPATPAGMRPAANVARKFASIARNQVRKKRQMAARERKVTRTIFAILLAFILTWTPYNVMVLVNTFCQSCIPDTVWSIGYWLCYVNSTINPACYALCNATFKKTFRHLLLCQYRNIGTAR
Sequence of Voltage-gated potassium channel subunit beta-2 (Rattus norvegicus) (P62483 whole entry, looked up): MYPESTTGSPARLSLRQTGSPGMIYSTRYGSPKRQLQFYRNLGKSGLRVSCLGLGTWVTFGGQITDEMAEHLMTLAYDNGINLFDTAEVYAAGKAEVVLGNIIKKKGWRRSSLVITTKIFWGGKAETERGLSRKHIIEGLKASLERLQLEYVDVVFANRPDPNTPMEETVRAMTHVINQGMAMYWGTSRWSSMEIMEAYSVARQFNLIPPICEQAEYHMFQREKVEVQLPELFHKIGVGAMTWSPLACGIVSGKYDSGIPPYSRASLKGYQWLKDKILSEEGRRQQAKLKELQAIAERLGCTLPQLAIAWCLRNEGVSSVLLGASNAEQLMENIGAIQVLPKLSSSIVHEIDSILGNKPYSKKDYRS

In the case of `O=C(O)c1[nH]nc2c1COc1ccccc1-2`, in assay [1], the cell count stood at 308. The inhibition is 13.1% (inactive) in assay [1], 14.8% (inactive) in assay [3], 14.5% (inactive) in assay [7] and 22.3% (inactive) in assay [8]. Moreover, in assay [2], the inhibition of aggregation was -9.9% (inactive). Moreover, the values for the nuclei count in assay [2] and in assay [3] were 97% and 102%, respectively. Besides, the fluorescence slope is -0.551 (inactive) in assay [4] and 0.00437 (inactive) in assay [6]. Also, the NADPH fluorescence slope in assay [5] was -0.000118 (inactive).

For `N=c1sc2ccccc2n1-c1ccccc1`, in assay [1], the cell count came to 402. The inhibition was 10.9% (inactive) in assay [1], -469% (inactive) in assay [3], 15.3% (inactive) in assay [7] and 14.4% (inactive) in assay [8]. Besides, the inhibition of aggregation in assay [2] was 14.5% (inactive). Besides, the values for the nuclei count in assay [2] and in assay [3] were 96.6% and 114%, respectively. In addition, the fluorescence slope in assay [4] is -0.583 (inactive); in assay [6] it was 0.00638 (inactive). In assay [5], the NADPH fluorescence slope is -1.3e-05 (inactive).

Take `ON1C2CCCCC2N(O)C1c1c(F)c(F)c(F)c(F)c1F` (centres undefined): in assay [1], the cell count was 431. The inhibition in assay [1] is 4.1% (inactive); in assay [3], -53.7% (inactive); in assay [7], 15.7% (inactive); in assay [8] it was 22% (inactive). Moreover, the inhibition of aggregation in assay [2] was -6.9% (inactive). The nuclei count in assay [2] was determined as 105%; in assay [3], 102%. The fluorescence slope in assay [4] was -0.546 (inactive); in assay [6], 0.00415 (inactive). In addition, in assay [5], the NADPH fluorescence slope was -2.9e-05 (inactive).

On to `S=c1nc(C2CC2)[nH]c2ccccc12`, for which the cell count in assay [1] turned out to be 469. The inhibition was 0.8% (inactive) in assay [1], -99% (inactive) in assay [3], 19% (inactive) in assay [7] and 20.9% (inactive) in assay [8]. Moreover, the inhibition of aggregation in assay [2] was -8.3% (inactive). In addition, the nuclei count in assay [2] worked out at 106%; in assay [3], 118%. Further, the fluorescence slope is -0.49 (inactive) in assay [4] and 0.0139 (active) in assay [6]. Also, the NADPH fluorescence slope in assay [5] was -4.4e-05 (inactive).

Turning to `CCn1c(SCC(=O)Nc2nccs2)nnc1-c1ccncc1`, the cell count in assay [1] worked out at 331. The inhibition was -1.4% (inactive) in assay [1], -20.2% (inactive) in assay [3], 14.8% (inactive) in assay [7] and 21.3% (inactive) in assay [8]. Moreover, the inhibition of aggregation in assay [2] is -8.7% (inactive). Moreover, the nuclei count in assay [2] was 110%; in assay [3], 129%. In addition, the fluorescence slope in assay [4] was -0.454 (inactive); in assay [6] it was 0.00633 (inactive). Moreover, the NADPH fluorescence slope in assay [5] was -2.4e-05 (inactive).

`C=C(c1ccc(O)cc1)c1ccc(O)cc1`: the cell count in assay [1] is 447. In addition, the inhibition in assay [1] was -0.5% (inactive); in assay [3], -75% (inactive); in assay [7], 13.9% (inactive); in assay [8] it was 16.6% (inactive). The inhibition of aggregation in assay [2] was -1.6% (inactive). Also, the nuclei count stood at 123% in assay [2] and 205% in assay [3]. Further, the fluorescence slope is -0.37 (inactive) in assay [4] and 0.00598 (inactive) in assay [6]. In addition, the NADPH fluorescence slope in assay [5] was 1.7e-05 (inactive).

In the case of `Cc1oc(-c2ccccc2)cc1C(N)=O`, the cell count in assay [1] was 248. The inhibition is 0% (inactive) in assay [1], 18.6% (inactive) in assay [3], 15.1% (inactive) in assay [7] and 3.48% (inactive) in assay [8]. For the same compound, in assay [2], the inhibition of aggregation was -1.4% (inactive). In addition, the nuclei count worked out at 66.5% in assay [2] and 97.7% in assay [3]. Also, the values for the fluorescence slope in assay [4] and in assay [6] were -0.548 (inactive) and 0.0055 (inactive), respectively. Moreover, the NADPH fluorescence slope in assay [5] was -1.8e-05 (inactive).

Take `CCN1C(=O)NC(c2cc(Br)ccc2OC)C(C(=O)OC)=C1C` (centres undefined): the cell count in assay [1] worked out at 451. Besides, the inhibition in assay [1] was -13.1% (inactive); in assay [3] it was -25.6% (inactive); in assay [7], -1.28% (inactive); in assay [8], 17.3% (inactive). For the same compound, the inhibition of aggregation in assay [2] was 2.4% (inactive). For the same compound, the nuclei count in assay [2] was 92%; in assay [3], 89.2%. For the same compound, the fluorescence slope in assay [4] was -0.491 (inactive); in assay [6] it was 0.00605 (inactive). The NADPH fluorescence slope in assay [5] was 3.4e-05 (inactive).

Consider `Cc1cc(OC(=O)N2CCOCC2)cc(C)c1Cl`, for which the cell count in assay [1] is 309. The inhibition in assay [1] is -12.3% (inactive); in assay [3], -50% (inactive); in assay [7], -13.8% (inactive); in assay [8] it was 99.2% (active). Besides, the inhibition of aggregation in assay [2] is -22.3% (inactive). The values for the nuclei count in assay [2] and in assay [3] were 114% and 130%, respectively. Further, the results for the fluorescence slope in assay [4] and in assay [6] were -0.444 (inactive) and 0.00877 (inactive), respectively. The NADPH fluorescence slope in assay [5] was 5.1e-05 (inactive).

For orientation: inhibition means the relative decrease from the control value, in per cent.
